Results collected from several papers.
Each line is one published result; the experiments were not run side by side.
Target: MAP kinase-interacting serine/threonine-protein kinase 1 (MKNK1, Homo sapiens, UniProt Q9BUB5)

CN(CCCC(F)(F)F)c1nccc(-c2cnn3ncccc23)n1 — remaining binding (binding; 1 µM): 100%
CC(C)(C)c1ccc(-c2nc(CBr)nn2-c2cccc(O)c2)cc1 — remaining binding (cell-free assay, competition with immobilised ligand; 10 µM): 57%
c1cncc(-c2cccc(Nc3nccc(NC4CCCCC4)n3)c2)c1 — remaining binding (binding, competition with immobilised ligand; 10 µM): 89%
O=C(c1ccc(Nc2ncc(Cl)c(-c3cc4ccccc4s3)n2)cc1)N1CCC(N2CCCC2)CC1 — remaining binding (binding, competition with immobilised ligand; 1 µM): 24%
NS(=O)(=O)c1cc(NC(=O)Cc2ccccc2)ccc1Oc1cccc(Cl)c1 — remaining binding (cell-free assay, competition with immobilised ligand; 1 µM): 79%
C[C@@H]1CCN(c2nccc(-c3cnn4ncccc34)n2)C1 — remaining binding (binding; 1 µM): 74%
CS(=O)(=O)N1CCCC(NC(=O)[C@H](CCC2CCCCC2)NC(=O)c2ccc(CNC(=O)c3cnc4ccccn34)cc2)C1 (stereo partly shown) — remaining binding (cell-free assay, competition with immobilised ligand; 0.1 µM): 100%
CN(C)c1nccc(-c2cnc3ncccn23)n1 — remaining binding (binding; 1 µM): 67%
N#Cc1ccccc1CSc1nnc2c(n1)[nH]c1ccccc12 — remaining binding (binding, competition with immobilised ligand; 10 µM): 98%
C[C@@H]1CN(c2ccc3ncc(-c4ccc5[nH]nc(C6CC6)c5c4)n3n2)C[C@H](C)O1 — remaining binding (binding, competition with immobilised ligand; 50 nM): 92%
O=C(NCCCC1CCCCC1)c1ccc(CNC(=O)c2cnn(-c3ccccc3)c2C(F)(F)F)cc1 — remaining binding (cell-free assay, competition with immobilised ligand; 0.1 µM): 98%
COc1cnc(Nc2cccc(S(N)(=O)=O)c2)nc1N1CCN(c2ccccc2)C(=O)C1 — remaining binding (binding, competition with immobilised ligand; 1 µM): 98%
CSc1cccnc1N1CCN(Cc2nc3ccccc3[nH]2)CC1 — remaining binding (cell-free assay, competition with immobilised ligand; 1 µM): 98%
O=C(NCCCN1CCOCC1)c1ccc(Nc2ncc(Cl)c(-c3ccc(Cl)s3)n2)cc1 — remaining binding (binding, competition with immobilised ligand; 1 µM): 84%
c1cnn2ncc(-c3ccnc(N4CCC45COC5)n3)c2c1 — remaining binding (binding; 1 µM): 53%
CN(c1ccnc(CNc2nc(Nc3ccc4c(c3)CC(=O)N4)ncc2C(F)(F)F)n1)S(C)(=O)=O — remaining binding (cell-free assay, competition with immobilised ligand; 1 µM): 45%
CN(C)c1nccc(-c2cnn3ncccc23)n1 — remaining binding (binding; 1 µM): 100%
C[C@@H]1CN(c2cc(-c3n[nH]c4ccc(OC5(C)CC5)cc34)ncn2)C[C@H](C)O1 — remaining binding (cell-free assay, competition with immobilised ligand; 0.1 µM): 67%
CC1CCCN1c1nccc(-c2cnn3ncccc23)n1 (stereo not shown) — remaining binding (binding; 1 µM): 89%
CNC(=O)[C@@H]1CC[C@@H](n2c(-c3ccc4cnccc4c3)nc3ccc(C(=O)NCc4cccc(C(N)=O)c4)cc32)C1 — remaining binding (binding, competition with immobilised ligand; 1 µM): 100%
Cc1cnc(Nc2ccc(C(=O)N3CCC(N4CCCC4)CC3)cc2)nc1-c1cc2ccccc2s1 — remaining binding (binding, competition with immobilised ligand; 1 µM): 48%
COc1cc(-c2cn(C3CCc4c(F)cccc4N(CC(F)(F)F)C3=O)nn2)ccc1-n1cnc(C)c1 (stereo not shown) — remaining binding (cell-free assay, competition with immobilised ligand; 1 µM): 87%
O=C(Nc1c[nH]nc1C(=O)NC1CCNCC1)c1cc(F)cc(F)c1 — remaining binding (binding, competition with immobilised ligand; 1 µM): 100%
N[C@H]1CCN(c2nccc(-c3cnn4ncccc34)n2)C1 — remaining binding (binding; 1 µM): 90%
CNC(=O)Nc1ccc2c(c1)[C@@]1(CC2)OC(=O)N(CC(=O)N(Cc2ccc(F)cc2)[C@@H](C)C(F)(F)F)C1=O — remaining binding (cell-free assay, competition with immobilised ligand; 1 µM): 94%
